Laboratory results from ChEMBL document CHEMBL3352791, “Thioaryl naphthylmethanone oxime ether analogs as novel anticancer agents” (J Med Chem, 2014).
The source made the active and inactive calls. The calls are words filed in the database; no cut-off is given here.

How the values were obtained:
[1] = test system: MDA-MB-231; test: Induction of cAMP level in human MDA-MB-231 cells at 0.1 to 25 uM in presence of forskolin; assay type: functional, cell-based
Summary of the method: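 MDA-MB-231 cells serum-starved for 4 h, treated with 500μM IBMX for 30 min, then exposed to compound for a further 30 min. Cellular cAMP read by HTRF kit.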

[2] = target: cGMP-dependent 3',5'-cyclic phosphodiesterase (Homo sapiens) (UniProt O00408); test: Inhibition of PDE2A3 (unknown origin) activity at 1 to 10 uM
Summary of the method: (§1)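 Recombinant PDE isoform activity was read by fluorescence polarization. A binding reagent complexes with the nucleotide monophosphate that the phosphodiesterase generates from cAMP/cGMP, and this raises the polarization of the labelled substrate. Reference standards were PDE1A3 10µM IBMX, PDE2A3 1nM BAY 60-7550, PDE3CAT 1µM cilostazol, PDE4CAT rolipram, PDE5CAT 0.1µM sildenafil, PDE7A […], PDE8A1 10µM BRL-50481, PDE9A1 1µM SB 36216 and PDE11A1 dipyridamole.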

[3] = target: Dual 3',5'-cyclic-AMP and -GMP phosphodiesterase 11A (Homo sapiens) (UniProt Q9HCR9); test: Inhibition of PDE11A1 (unknown origin) activity at 1 to 10 uM; summary of the method: as §1
Dual 3',5'-cyclic-AMP and -GMP phosphodiesterase 11A (Homo sapiens), sequence (Q9HCR9 whole entry, looked up): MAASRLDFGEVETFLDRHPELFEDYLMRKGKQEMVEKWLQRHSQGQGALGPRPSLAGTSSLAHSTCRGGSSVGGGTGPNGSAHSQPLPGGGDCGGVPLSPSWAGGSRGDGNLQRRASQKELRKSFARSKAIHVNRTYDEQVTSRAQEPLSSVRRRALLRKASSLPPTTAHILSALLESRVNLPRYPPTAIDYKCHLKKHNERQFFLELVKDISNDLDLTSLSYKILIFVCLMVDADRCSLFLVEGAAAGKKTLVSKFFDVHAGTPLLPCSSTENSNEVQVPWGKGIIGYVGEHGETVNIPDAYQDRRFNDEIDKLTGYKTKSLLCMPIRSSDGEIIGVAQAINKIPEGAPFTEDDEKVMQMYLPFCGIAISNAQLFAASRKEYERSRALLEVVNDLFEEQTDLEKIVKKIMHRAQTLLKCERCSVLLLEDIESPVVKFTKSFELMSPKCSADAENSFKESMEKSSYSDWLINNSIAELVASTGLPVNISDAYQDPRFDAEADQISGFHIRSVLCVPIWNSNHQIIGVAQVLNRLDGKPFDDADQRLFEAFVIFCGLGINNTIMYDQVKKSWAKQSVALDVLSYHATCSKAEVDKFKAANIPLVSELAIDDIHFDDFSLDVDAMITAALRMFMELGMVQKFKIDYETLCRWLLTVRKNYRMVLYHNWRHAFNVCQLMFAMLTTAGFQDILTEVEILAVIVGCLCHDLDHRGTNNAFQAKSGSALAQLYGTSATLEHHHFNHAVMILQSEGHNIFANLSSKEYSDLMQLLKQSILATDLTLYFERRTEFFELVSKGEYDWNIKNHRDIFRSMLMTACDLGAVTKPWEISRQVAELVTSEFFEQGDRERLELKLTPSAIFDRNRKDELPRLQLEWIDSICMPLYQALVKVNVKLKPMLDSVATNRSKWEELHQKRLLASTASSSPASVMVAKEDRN

[4] = test system: MDA-MB-231; test: Induction of apoptosis in human […] cells assessed as caspase 9 activation at 2.5 to 7.5 uM by Caspase-Glo assay; assay type: functional, cell-based
Summary of the method: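 Caspase-8, -9 and -3 activities measured with Caspase-Glo 8, 9 and 3 kits; mean ± SEM from three independent experiments.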

[5] = target: Epidermal growth factor receptor (Homo sapiens) (UniProt P00533); test: Inhibition of EGF-induced EGFR phosphorylation at Tyr1068 in human MCF7 cells at 0.5 uM by ELISA; assay type: cell-based
Epidermal growth factor receptor (Homo sapiens), sequence (P00533 whole entry, the tested form may be a part): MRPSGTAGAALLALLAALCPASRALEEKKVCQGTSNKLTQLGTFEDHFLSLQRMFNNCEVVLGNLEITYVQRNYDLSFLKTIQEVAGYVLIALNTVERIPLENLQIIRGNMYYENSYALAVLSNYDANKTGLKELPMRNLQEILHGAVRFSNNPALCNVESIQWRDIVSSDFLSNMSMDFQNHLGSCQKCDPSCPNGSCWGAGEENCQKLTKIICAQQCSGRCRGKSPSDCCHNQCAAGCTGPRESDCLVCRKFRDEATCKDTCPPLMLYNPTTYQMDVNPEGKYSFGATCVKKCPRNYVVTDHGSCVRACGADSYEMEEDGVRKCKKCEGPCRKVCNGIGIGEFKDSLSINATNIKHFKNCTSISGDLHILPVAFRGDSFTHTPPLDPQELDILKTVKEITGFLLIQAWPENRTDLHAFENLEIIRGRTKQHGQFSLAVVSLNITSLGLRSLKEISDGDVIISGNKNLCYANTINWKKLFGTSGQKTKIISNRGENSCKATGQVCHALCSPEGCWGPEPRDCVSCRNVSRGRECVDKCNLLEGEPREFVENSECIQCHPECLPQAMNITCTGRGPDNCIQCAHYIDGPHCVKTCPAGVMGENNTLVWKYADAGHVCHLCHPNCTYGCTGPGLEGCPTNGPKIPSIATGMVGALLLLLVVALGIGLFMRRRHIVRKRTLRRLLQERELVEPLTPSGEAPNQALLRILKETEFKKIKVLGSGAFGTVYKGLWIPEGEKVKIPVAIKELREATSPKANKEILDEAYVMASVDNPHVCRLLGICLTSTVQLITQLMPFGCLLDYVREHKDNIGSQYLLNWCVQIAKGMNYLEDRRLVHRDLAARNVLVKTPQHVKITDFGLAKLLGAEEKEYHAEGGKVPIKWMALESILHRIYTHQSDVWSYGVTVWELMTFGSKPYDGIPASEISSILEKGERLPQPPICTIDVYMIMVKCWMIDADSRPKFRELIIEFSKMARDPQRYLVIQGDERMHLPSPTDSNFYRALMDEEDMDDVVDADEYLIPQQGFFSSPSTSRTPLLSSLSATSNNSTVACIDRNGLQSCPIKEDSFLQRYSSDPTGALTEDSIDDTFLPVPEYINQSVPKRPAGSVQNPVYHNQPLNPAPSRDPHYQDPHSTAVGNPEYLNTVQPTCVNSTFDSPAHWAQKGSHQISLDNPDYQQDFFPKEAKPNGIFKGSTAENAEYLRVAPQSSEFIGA

[6] = target: Epidermal growth factor receptor (Homo sapiens) (UniProt P00533); test: Inhibition of EGF-induced EGFR phosphorylation at Tyr1173 in human MCF7 cells at 0.1 uM by ELISA; assay type: cell-based
[7] = target: ETS domain-containing protein Elk-1 (Homo sapiens) (UniProt P19419); test: Inhibition of basal level ELK1 phosphorylation in human MDA-MB-231 cells at 1 uM by ELISA; assay type: cell-based
ETS domain-containing protein Elk-1 (Homo sapiens), sequence (P19419 whole entry, the tested form may be a part): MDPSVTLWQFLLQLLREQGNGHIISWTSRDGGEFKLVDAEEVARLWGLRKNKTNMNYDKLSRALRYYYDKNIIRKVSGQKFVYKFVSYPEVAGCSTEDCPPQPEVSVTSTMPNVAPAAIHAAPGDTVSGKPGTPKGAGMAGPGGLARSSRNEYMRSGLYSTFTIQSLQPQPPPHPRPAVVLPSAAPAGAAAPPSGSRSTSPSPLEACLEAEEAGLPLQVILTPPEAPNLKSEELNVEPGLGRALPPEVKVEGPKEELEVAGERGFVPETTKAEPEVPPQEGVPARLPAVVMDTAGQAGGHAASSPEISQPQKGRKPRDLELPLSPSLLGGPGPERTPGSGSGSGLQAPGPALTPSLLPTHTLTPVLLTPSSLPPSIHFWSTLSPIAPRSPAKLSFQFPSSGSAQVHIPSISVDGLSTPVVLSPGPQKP

[8] = test system: MCF7; test: Induction of apoptosis in human […] cells assessed as caspase 3 activation at 2.5 to 7.5 uM by Caspase-Glo assay; assay type: functional, cell-based
Summary of the method: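 Caspase-3 activity by Caspase-Glo 3 luminescent kit.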

[9] = test system: MCF7; test: Induction of apoptosis in human […] cells; assay type: functional, cell-based
[10] = test system: MDA-MB-231; test: Induction of apoptosis in human […] cells assessed as loss of mitochondrial membrane potential at 5 uM after 24 hrs by JC-1 staining based flow cytometry; assay type: functional, cell-based
Summary of the method: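 Cells treated at 5μM for 24 h, trypsinized, stained with JC-1 (1μg/ml) for 15 min at 37°C, washed in PBS and analysed by flow cytometry in FL1 and FL2 channels.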

[11] = test system: MDA-MB-231; test: Inhibition of VEGF-C expression in human MDA-MB-231 cells at 1 uM after 24 hrs by qPCR analysis; assay type: functional, cell-based
Summary of the method: (§2)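 Gene expression was measured by qPCR in MDA-MB-231 breast cancer cells treated with 1µM compound. GAPDH served as the housekeeping internal control.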

[12] = test system: MDA-MB-231; test: Inhibition of TGF-betaR1 expression in human MDA-MB-231 cells at 1 uM after 24 hrs by qPCR analysis; assay type: functional, cell-based; summary of the method: as §2
[13] = test system: MDA-MB-231; test: Inhibition of CDC42 protein expression in human MDA-MB-231 cells at 1 uM after 24 hrs by ELISA; assay type: functional, cell-based
Summary of the method: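 MDA-MB-231 cells treated at 1µM for 24 h. CDC42 protein measured with a G-LISA ELISA kit.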

[14] = test system: MCF7; test: Antitumor activity against human MCF7 cells xenografted in NIH-3 mouse assessed as large area of stroma/deletion of epithelial cells at 16 mg/kg, po for 25 days; assay type: functional, organism-based; design: dose 16 mg/kg
[15] = test system: MCF7; test: Antitumor activity against human MCF7 cells xenografted in NIH-3 mouse assessed as reduction in PCNA level in tumor at 16 mg/kg, po for 25 days by Western blot analysis; assay type: functional, organism-based; design: dose 16 mg/kg
[16] = test system: MCF7; test: Induction of apoptosis in human MCF7 cells xenografted in NIH-3 mouse assessed as increase in Bax to Bcl2 ratio in tumor at 16 mg/kg, po for 25 days by qPCR; assay type: functional, organism-based; design: dose 16 mg/kg
[17] = test system: MCF7; test: Induction of apoptosis in human MCF7 cells xenografted in NIH-3 mouse assessed as decrease in cyclin D1 in tumor at 16 mg/kg, po for 25 days by qPCR; assay type: functional, organism-based; design: dose 16 mg/kg
[18] = test system: MCF7; test: Inhibition of INS expression in human MCF7 cells at 5 uM by ELISA; assay type: functional, cell-based
[19] = test system: MDA-MB-231; test: Inhibition of INS expression in human MDA-MB-231 cells at 5 uM by ELISA; assay type: functional, cell-based
[20] = target: RAC-alpha serine/threonine-protein kinase (Homo sapiens) (UniProt P31749); test: Inhibition of EGF-induced AKT phosphorylation in human MDA-MB-231 cells at 1 uM by ELISA; assay type: cell-based
RAC-alpha serine/threonine-protein kinase (Homo sapiens), sequence (P31749 whole entry): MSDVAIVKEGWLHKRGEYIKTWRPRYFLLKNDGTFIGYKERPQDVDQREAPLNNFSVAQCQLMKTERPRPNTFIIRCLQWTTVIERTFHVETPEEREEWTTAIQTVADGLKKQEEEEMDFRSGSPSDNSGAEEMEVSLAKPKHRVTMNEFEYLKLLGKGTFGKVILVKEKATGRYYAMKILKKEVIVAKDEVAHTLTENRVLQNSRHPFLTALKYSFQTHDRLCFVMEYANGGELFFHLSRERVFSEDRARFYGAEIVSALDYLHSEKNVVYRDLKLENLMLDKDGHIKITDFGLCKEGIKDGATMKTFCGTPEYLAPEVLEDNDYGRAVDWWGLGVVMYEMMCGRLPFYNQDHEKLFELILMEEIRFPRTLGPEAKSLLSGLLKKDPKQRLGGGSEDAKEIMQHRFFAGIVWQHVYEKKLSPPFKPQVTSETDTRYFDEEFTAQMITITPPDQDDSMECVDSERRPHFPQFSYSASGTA

[21] = target: RAC-alpha serine/threonine-protein kinase (Homo sapiens) (UniProt P31749); test: Inhibition of basal level AKT phosphorylation in human MDA-MB-231 cells at 1 uM by ELISA; assay type: cell-based
[22] = target: Signal transducer and activator of transcription 3 (Homo sapiens) (UniProt P40763); test: Inhibition of basal level STAT3 phosphorylation in human MCF7 cells at 1 uM by ELISA; assay type: cell-based
Signal transducer and activator of transcription 3 (Homo sapiens), sequence (P40763 whole entry): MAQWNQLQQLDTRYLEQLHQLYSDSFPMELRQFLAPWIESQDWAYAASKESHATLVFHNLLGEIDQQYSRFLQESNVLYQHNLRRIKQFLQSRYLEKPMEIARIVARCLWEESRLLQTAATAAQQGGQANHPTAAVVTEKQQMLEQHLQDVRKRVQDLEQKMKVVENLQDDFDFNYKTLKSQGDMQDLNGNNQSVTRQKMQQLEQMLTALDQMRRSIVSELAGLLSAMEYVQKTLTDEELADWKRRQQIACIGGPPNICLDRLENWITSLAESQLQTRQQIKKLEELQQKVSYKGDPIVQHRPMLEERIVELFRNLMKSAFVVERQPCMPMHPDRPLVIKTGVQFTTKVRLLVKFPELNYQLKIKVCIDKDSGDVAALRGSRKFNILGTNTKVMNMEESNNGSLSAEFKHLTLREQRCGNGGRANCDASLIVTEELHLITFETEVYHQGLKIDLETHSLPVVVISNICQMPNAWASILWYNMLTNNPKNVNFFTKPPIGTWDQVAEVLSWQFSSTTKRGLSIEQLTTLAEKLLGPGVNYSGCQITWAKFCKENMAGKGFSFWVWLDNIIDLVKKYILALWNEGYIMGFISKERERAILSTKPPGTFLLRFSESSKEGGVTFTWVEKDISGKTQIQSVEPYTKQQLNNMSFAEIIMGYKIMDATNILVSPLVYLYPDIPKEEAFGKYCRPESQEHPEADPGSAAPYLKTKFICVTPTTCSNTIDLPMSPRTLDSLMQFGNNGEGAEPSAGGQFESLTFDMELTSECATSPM

[23] = target: Focal adhesion kinase 1 (Homo sapiens) (UniProt Q05397); test: Inhibition of EGF-induced FAK phosphorylation at Tyr397 in human MDA-MB-231 cells at 1 uM by ELISA; assay type: cell-based
Focal adhesion kinase 1 (Homo sapiens), sequence (Q05397 2-1052 limits assumed): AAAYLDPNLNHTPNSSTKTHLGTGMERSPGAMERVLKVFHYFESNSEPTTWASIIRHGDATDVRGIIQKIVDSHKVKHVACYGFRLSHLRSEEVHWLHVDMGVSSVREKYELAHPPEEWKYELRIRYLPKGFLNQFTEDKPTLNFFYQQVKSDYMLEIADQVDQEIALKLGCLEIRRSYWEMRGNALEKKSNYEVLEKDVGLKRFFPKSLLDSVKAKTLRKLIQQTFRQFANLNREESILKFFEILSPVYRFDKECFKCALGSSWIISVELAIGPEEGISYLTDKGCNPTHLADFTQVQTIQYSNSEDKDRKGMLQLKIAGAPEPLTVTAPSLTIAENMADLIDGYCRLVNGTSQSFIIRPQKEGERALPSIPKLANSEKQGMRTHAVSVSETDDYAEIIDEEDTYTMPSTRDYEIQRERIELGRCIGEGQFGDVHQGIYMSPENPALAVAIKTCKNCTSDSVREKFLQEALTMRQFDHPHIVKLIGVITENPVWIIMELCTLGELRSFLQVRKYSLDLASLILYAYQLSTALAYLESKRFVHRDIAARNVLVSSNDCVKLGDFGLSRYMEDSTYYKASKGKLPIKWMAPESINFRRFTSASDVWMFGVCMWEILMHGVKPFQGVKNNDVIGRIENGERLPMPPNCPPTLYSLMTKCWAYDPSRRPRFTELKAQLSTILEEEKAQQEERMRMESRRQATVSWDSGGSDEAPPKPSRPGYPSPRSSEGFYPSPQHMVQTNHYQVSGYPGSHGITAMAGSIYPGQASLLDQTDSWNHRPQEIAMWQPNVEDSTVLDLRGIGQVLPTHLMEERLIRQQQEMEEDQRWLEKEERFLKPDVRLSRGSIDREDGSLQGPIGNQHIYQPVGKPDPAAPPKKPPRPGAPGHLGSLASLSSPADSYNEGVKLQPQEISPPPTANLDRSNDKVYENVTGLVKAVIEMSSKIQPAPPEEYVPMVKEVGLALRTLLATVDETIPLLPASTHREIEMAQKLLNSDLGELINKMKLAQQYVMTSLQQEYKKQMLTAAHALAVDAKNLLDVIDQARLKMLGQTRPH

[24] = target: Epidermal growth factor receptor (Homo sapiens) (UniProt P00533); test: Inhibition of EGFR (unknown origin) at 10 uM
[25] = test system: MCF7; test: Antiproliferative activity against human ER-negative MCF7 cells after 24 hrs by MTT assay; assay type: functional, cell-based; conditions: mcf7
[26] = test system: SW-620; test: Antiproliferative activity against human SW620 cells after 24 hrs by MTT assay; assay type: functional, cell-based; conditions: SW-620, 24 h
Summary of the method: (§3)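 MTT viability: cells seeded at 1×10^4 per well in DMEM with 10% FBS, left to adhere overnight, then serum-starved 4 h. Compounds were given at a range of doses, with 0.1% DMSO vehicle as control. EC50 was taken from dose-response curves spanning 100nM-50µM. Data are mean ± SEM from at least three independent experiments.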

[27] = Antiproliferative activity against human HCT116 cells after 24 hrs by MTT assay; assay type: functional, cell-based; conditions: HCT-116, 24 h; summary of the method: as §3
[28] = test system: MCF7; test: Cell cycle arrest in human […] cells assessed as accumulation at G1 phase at 2.5 uM by propidium iodide staining by FACS analysis (reference value: 62.88%); assay type: functional
[29] = test system: MCF7; test: Cell cycle arrest in human […] MCF7 cells assessed as accumulation at S phase at 5 uM by propidium iodide staining by FACS analysis (reference value: 24.76%); assay type: functional
[30] = test system: Mus musculus; test: Toxicity in human MCF7 cells xenografted in NIH-3 mouse assessed as changed in body weight at 8 mg/kg, po for 29 days relative to control; assay type: organism-based; design: dose 8 mg/kg, route oral; conditions: in vivo, 696 h
[31] = test system: MCF7; test: Antitumor activity against human MCF7 cells xenografted in NIH-3 mouse assessed as increase in TUNEL positive cells at 16 mg/kg, po for 25 days relative to control; assay type: functional

In the case of CCN(CC)CCO/N=C(\c1ccc(SC)cc1)c1cccc2ccccc12, the Activity [1] is reported as “Active”, the inhibition [2] is reported as “inactive” and the inhibition [3] is reported as “inactive”. The Activity [4] was “Active”, the inhibition [5] was “Active” and the inhibition [6] was “Active”. For the same compound, the inhibition [7] was “Active”, the Activity [8] was “inactive” and the Activity [9] was “Active”. The Activity [10] was “Active”, the inhibition [11] was “inactive” and the inhibition [12] was “inactive”. The inhibition [13] was “Active”, the Activity [14] was “Active” and the inhibition [15] was “Active”. The Activity [16] was “Active”, the Activity [17] was “Active” and the inhibition [18] was “inactive”. For the same compound, the inhibition [19] was “inactive”, the inhibition [20] was “Active” and the inhibition [21] was “inactive”. The inhibition [22] was “inactive”, the inhibition [23] was “Active” and the inhibition [24] was “inactive”.

Compound CCN(CC)CCO/N=C(\c1ccc(SC)cc1)c1cccc2ccccc12.O=C(O)C(=O)O has an EC50 [25] of 7.5 µM, an EC50 [26] of 8.78 µM and an EC50 [27] of 7.7 µM. The Activity [28] was 70.71%, the Activity [29] was 13.88% and the Activity [30] was “Non-toxic”. It also gave an Activity [31] greater than 50%.
